Measurements from publication PMC4100979 (Chembiochem : a European journal of chemical biology, 2013).
“Also recorded” adds a separate entry of the source.

Key:
[1] = system: GLP-1R and SUR1 on βTC3 cells; experiment: Competition of 15 nM Eu-GLP-1/Glb 10 by unlabelled monomers in live βTC3 cells; format: binding; conditions: 1.6 nM monomer vs 15 nM Eu-GLP-1/Glb 10, 1 hr, Figure 3
Outline: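 βTC3 cells, ~70,000/well, grown 3 days. They were exposed for 1 h to 15 nM Eu-labelled bivalent ligand with 4.1 fM or 1.6 nM unlabelled GLP-1 or Glb, in RPMI binding medium (1 mM 1,10-phenanthroline, 200 mg/L bacitracin, 0.5 mg/L leupeptin, 0.2% BSA). Non-specific binding was not measured. Cells were washed three times, then given enhancement solution for ≥30 min at 37°C. Eu time-resolved fluorescence was read at 340/615 nm. Quadruplicates unless noted.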

GLP-1R on βTC3 cells = biological target: T1, GLP-1R on βTC3 cells (Mus musculus, UniProt O35659); experiment: Saturation binding of bivalent Eu-labelled ligand in presence of unlabelled Glb; conditions: 300 nM Glb, below 35 nM Eu-ligand
T1 sequence (O35659 22-463): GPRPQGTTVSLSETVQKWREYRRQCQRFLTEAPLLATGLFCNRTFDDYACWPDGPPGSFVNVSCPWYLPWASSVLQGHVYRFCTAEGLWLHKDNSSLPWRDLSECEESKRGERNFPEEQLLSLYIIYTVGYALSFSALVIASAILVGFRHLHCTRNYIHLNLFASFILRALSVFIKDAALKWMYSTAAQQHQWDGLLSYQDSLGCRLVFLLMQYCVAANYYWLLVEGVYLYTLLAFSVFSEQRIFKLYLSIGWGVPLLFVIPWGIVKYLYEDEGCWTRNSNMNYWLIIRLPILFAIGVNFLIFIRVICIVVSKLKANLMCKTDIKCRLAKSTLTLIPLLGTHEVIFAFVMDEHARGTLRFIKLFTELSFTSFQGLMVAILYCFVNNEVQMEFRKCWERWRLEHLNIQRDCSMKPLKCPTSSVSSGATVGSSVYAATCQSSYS

INS 832/3 cells = experiment: Insulin secretion; format: cell-based, rat; conditions: 20 mM glucose vs 1 mM glucose, 2 hour incubation; p<0.05
Outline: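 INS 832/3 cells were seeded at 500,000/well and grown 72 h. They were rinsed in HBSS with 1 mM glucose, then held 2 h in the same. Medium was replaced with the test glucose level (1 or 20 mM) ± secretagogues for 2 h. Secreted insulin was measured by rat insulin ELISA (ng/ml) and expressed as % of the mean 1 mM glucose secretion within each experiment.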

| Compound | effect of unlabelled monomer on bivalent binding [1] | effect of unlabelled Glb on high affinity binding of Eu-GLP-1/Glb 10 (GLP-1R on βTC3 cells) | induction of insulin secretion by glucose (INS 832/3 cells) |
| --- | --- | --- | --- |
| COc1ccc(Cl)cc1C(=O)NCCc1ccc(S(=O)(=O)NC(=O)NC2CCCCC2)cc1 [Glb, glibenclamide] | bivalent binding is lost | blocks high affinity binding; also recorded: blocked the high affinity binding | – |
| OC[C@H]1OC(O)[C@H](O)[C@@H](O)[C@@H]1O (stereo partly shown) [glucose] | – | – | ~ 4 fold |
| GLP-1: unlabelled GLP-1 monomer used as competitor | bivalent binding is lost | – | – |
